Experimental data reported in ChEMBL document CHEMBL5724801, “EUbOPEN Chemogenomics Library - Multiplex” (2024).
“And” between values parts separate entries of the source, which are not always exact repeats. Identical values can stand only once.

Test system: Fibroblast
Test: Multiplex assay against human fibroblast
Format: toxicity, cell-based
How it was run: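 Values for tubulin, mitochondrial-mass and membrane-permeability phenotypes are per cents of cells with healthy nuclei. These cells were identified by CellPathfinder machine-learning gating of live cells that had been stained at seeding with Hoechst33342, BioTracker Green Microtubule Cytoskeleton Dye, MitoTracker Red and Annexin V Alexa Fluor 680 and imaged on a CQ1 microscope at 37°C and 5% CO2 after compound addition. The gating first set Hoechst high-intensity objects apart from normal cells, then split normal cells into healthy, pyknosed or fragmented nuclei, and pyknosed cells into mitotic or apoptotic.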

[1] = 12 h, 1 µM, compound concentration 1 uM
[2] = 12 h, 10 µM, compound concentration 10 uM
[3] = 24 h, 1 µM, compound concentration 1 uM
[4] = 24 h, 10 µM, compound concentration 10 uM
[5] = 48 h, 1 µM, compound concentration 1 uM
[6] = 48 h, 10 µM, compound concentration 10 uM

## O=C1c2c(Br)c(Br)c(Br)c(Br)c2C(=O)N1c1ncc[nH]1
[1]
  Population Apoptotic (%): 13.21% and 28%
  Population Fragmented Nuclei (%): 9.34% and 7.04%
  Population Healthy Nuclei (%): 61.54% and 81.22%
  Population Hoechst High Intensity Objects (%): 0%
  Population Membrane Permeable-Phenotype (%): 4.46% and 1.16%
  Population Mitochondria Different-Phenotype (%): 9.82% and 9.25%
  Population Mitotic Cells (%): 86.79% and 72%
  Population Normal (%): 100%
  Population Pyknosed Nuclei (%): 29.12% and 11.74%
  Population Tubulin-Different-Phenotype (%): 16.96% and 14.45%
  Total Cell Count: 182 and 213
[2]
  Population Apoptotic (%): 10.81% and 15.56%
  Population Fragmented Nuclei (%): 9.5% and 3.32%
  Population Healthy Nuclei (%): 69.83% and 75.36%
  Population Hoechst High Intensity Objects (%): 0%
  Population Membrane Permeable-Phenotype (%): 6.4% and 1.89%
  Population Mitotic Cells (%): 89.19% and 84.44%
  Population Normal (%): 100%
  Population Pyknosed Nuclei (%): 20.67% and 21.33%
  Population Tubulin-Different-Phenotype (%): 10.4% and 27.67%
  Total Cell Count: 179 and 211
[3]
  Population Fragmented Nuclei (%): 11.34% and 5.44%
  Population Healthy Nuclei (%): 70.62% and 82.01%
  Population Hoechst High Intensity Objects (%): 0%
  Population Membrane Permeable-Phenotype (%): 5.84% and 4.08%
  Population Mitochondria Different-Phenotype (%): 7.3% and 2.55%
  Population Mitotic Cells (%): 91.43% and 60%
  Population Normal (%): 100%
  Population Pyknosed Nuclei (%): 18.04% and 12.55%
  Population Tubulin-Different-Phenotype (%): 16.06% and 11.73%
  Total Cell Count: 194 and 239
[4]
  Population Apoptotic (%): 11.11% and 20%
  Population Fragmented Nuclei (%): 13.13% and 3.29%
  Population Healthy Nuclei (%): 73.23% and 84.98%
  Population Hoechst High Intensity Objects (%): 0%
  Population Membrane Permeable-Phenotype (%): 3.45% and 5.52%
  Population Mitochondria Different-Phenotype (%): 4.14% and 7.18%
  Population Mitotic Cells (%): 88.89% and 80%
  Population Normal (%): 100%
  Population Pyknosed Nuclei (%): 13.64% and 11.74%
  Population Tubulin-Different-Phenotype (%): 11.72% and 23.2%
  Total Cell Count: 198 and 213
[5]
  Population Fragmented Nuclei (%): 10% and 10.04%
  Population Healthy Nuclei (%): 84.21% and 84.56%
  Population Hoechst High Intensity Objects (%): 0%
  Population Membrane Permeable-Phenotype (%): 0.62% and 1.83%
  Population Mitotic Cells (%): 63.64% and 92.86%
  Population Normal (%): 100%
  Population Pyknosed Nuclei (%): 5.79% and 5.41%
  Population Tubulin-Different-Phenotype (%): 6.88% and 17.81%
  Total Cell Count: 190 and 259
[6]
  Population Fragmented Nuclei (%): 12.8% and 3.12%
  Population Healthy Nuclei (%): 85.31% and 89.29%
  Population Hoechst High Intensity Objects (%): 0%
  Population Membrane Permeable-Phenotype (%): 1.11% and 2%
  Population Normal (%): 100%
  Population Pyknosed Nuclei (%): 1.9% and 7.59%
  Total Cell Count: 211 and 224

## CCOc1ccccc1C(=O)NCC1(N2CCN(CC)CC2)CCCCC1
[1]
  Population Apoptotic (%): 8% and 22.22%
  Population Healthy Nuclei (%): 51.46% and 68.29%
  Population Hoechst High Intensity Objects (%): 0%
  Population Membrane Permeable-Phenotype (%): 3.41% and 2.98%
  Population Mitochondria Different-Phenotype (%): 3.41% and 11.31%
  Population Mitotic Cells (%): 92% and 77.78%
  Population Normal (%): 100%
  Population Pyknosed Nuclei (%): 29.24% and 25.61%
  Population Tubulin-Different-Phenotype (%): 10.23% and 23.81%
  Total Cell Count: 171 and 246
[2]
  Population Apoptotic (%): 12.35% and 12.82%
  Population Fragmented Nuclei (%): 13.04% and 5.43%
  Population Healthy Nuclei (%): 42.93% and 73.37%
  Population Hoechst High Intensity Objects (%): 0%
  Population Membrane Permeable-Phenotype (%): 5.06% and 9.63%
  Population Mitochondria Different-Phenotype (%): 41.77% and 25.19%
  Population Mitotic Cells (%): 87.65% and 87.18%
  Population Normal (%): 100%
  Population Pyknosed Nuclei (%): 44.02% and 21.2%
  Population Tubulin-Different-Phenotype (%): 65.82% and 80.74%
  Total Cell Count: 184
[3]
  Population Apoptotic (%): 15.79% and 31.25%
  Population Fragmented Nuclei (%): 10.24% and 5.42%
  Population Healthy Nuclei (%): 66.87% and 81.25%
  Population Hoechst High Intensity Objects (%): 0%
  Population Membrane Permeable-Phenotype (%): 1.8% and 4.1%
  Population Mitochondria Different-Phenotype (%): 4.5% and 8.72%
  Population Mitotic Cells (%): 84.21% and 68.75%
  Population Normal (%): 100%
  Population Pyknosed Nuclei (%): 22.89% and 13.33%
  Population Tubulin-Different-Phenotype (%): 12.61% and 24.1%
  Total Cell Count: 166 and 240
[4]
  Population Apoptotic (%): 12.5% and 5.13%
  Population Fragmented Nuclei (%): 13.66% and 11.26%
  Population Healthy Nuclei (%): 62.93% and 71.17%
  Population Hoechst High Intensity Objects (%): 0%
  Population Membrane Permeable-Phenotype (%): 3.1% and 5.06%
  Population Mitochondria Different-Phenotype (%): 45.74% and 22.78%
  Population Mitotic Cells (%): 87.5% and 94.87%
  Population Normal (%): 100%
  Population Pyknosed Nuclei (%): 23.41% and 17.57%
  Population Tubulin-Different-Phenotype (%): 68.22% and 84.81%
  Total Cell Count: 205 and 222
[5]
  Population Apoptotic (%): 21.43% and 23.08%
  Population Fragmented Nuclei (%): 13.04% and 10.42%
  Population Healthy Nuclei (%): 79.35% and 84.17%
  Population Hoechst High Intensity Objects (%): 0%
  Population Membrane Permeable-Phenotype (%): 0.68% and 0.5%
  Population Mitotic Cells (%): 78.57% and 76.92%
  Population Normal (%): 100%
  Population Pyknosed Nuclei (%): 7.61% and 5.42%
  Population Tubulin-Different-Phenotype (%): 8.9% and 21.29%
  Total Cell Count: 184 and 240
[6]
  Population Apoptotic (%): 15.79% and 45.16%
  Population Fragmented Nuclei (%): 15.15% and 7.88%
  Population Healthy Nuclei (%): 76.62% and 79.25%
  Population Hoechst High Intensity Objects (%): 1.28% and 0%
  Population Membrane Permeable-Phenotype (%): 3.39% and 4.71%
  Population Mitochondria Different-Phenotype (%): 27.12% and 15.18%
  Population Mitotic Cells (%): 84.21% and 54.84%
  Population Normal (%): 98.72% and 100%
  Population Pyknosed Nuclei (%): 8.23% and 12.86%
  Population Tubulin-Different-Phenotype (%): 62.15% and 89.01%
  Total Cell Count: 234 and 241
